Test results taken from ChEMBL document CHEMBL2311288, “Discovery of liver-targeted inhibitors of stearoyl-CoA desaturase (SCD1)” (Bioorg Med Chem Lett, 2013).

Key:
[1] = test system: Mus musculus; assay: Toxicity in CD-1 mouse assessed as tubular atrophy of the testes up to 300 mg/kg, po; assay type: organism-based, Testis; parameters: dose 300 mg/kg, route oral; conditions: in vivo
[2] = Drug level in liver in rat at 10 mg/kg measured after 6 hrs; assay type: ADME, organism-based; parameters: dose 10 mg/kg; conditions: read-out: Drug uptake
In short: (§1)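 Rats were given a single 10 mg/kg dose. Plasma exposure (AUC, Cmax) was determined, and drug concentrations in plasma, brain and liver were measured at 6 h post-dose. The liver/plasma ratio was taken from the 6 h levels.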

[3] = test system: Mus musculus; assay: Toxicity in CD-1 mouse assessed as absolute liver weight at 100 mg/kg, po; assay type: organism-based; parameters: dose 100 mg/kg, route oral; conditions: in vivo
[4] = test system: Mus musculus; assay: Toxicity in mouse assessed as abnormalities in eyes at 30 mg/kg; assay type: organism-based; parameters: dose 30 mg/kg; conditions: in vivo
[5] = test system: Mus musculus; assay: Toxicity in CD-1 mouse assessed as decrease in absolute peri-renal fat weight at 100 to 300 mg/kg, po relative to control; assay type: organism-based; parameters: dose 100-300 mg/kg, route oral; conditions: in vivo
[6] = AUC (0 to 24 hrs) in CD-1 mouse at 100 mg/kg, po; assay type: ADME, organism-based; parameters: time < 24 hr, dose 100 mg/kg, route oral; conditions: plasma
In short: (§2)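 Male CD-1 mice received single daily oral gavage doses of 30, 100 or 300 mg/kg for 2 weeks. Plasma drug levels were determined on Day 13, and exposure was expressed as AUC(0–24 h).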

[7] = test system: Mus musculus; assay: Toxicity in mouse assessed as abnormalities in skin at 30 mg/kg; assay type: organism-based; parameters: dose 30 mg/kg; conditions: in vivo
[8] = test system: Mus musculus; assay: Toxicity in CD-1 mouse assessed as eyelid atrophy of sebaceous gland up to 300 mg/kg, po; assay type: organism-based; parameters: dose 300 mg/kg, route oral; conditions: in vivo
[9] = Plasma concentration in AKR/J mouse at 30 mg/kg measured after 4 hrs; assay type: ADME, organism-based; parameters: dose 30 mg/kg
In short: (§3)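 Male AKR/J mice, 7 weeks old (n = 10/group) and fed a 10% kcal low-fat diet, were given oral doses of 1, 3, 10 or 30 mg/kg. Plasma was collected 4 h after dosing, and drug concentration in that plasma was measured.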

[10] = target: T1, Acyl-CoA desaturase 1 (Rattus norvegicus, UniProt P07308); assay: Inhibition of rat SCD1 by rat microsomal assay
T1 sequence (P07308 whole entry): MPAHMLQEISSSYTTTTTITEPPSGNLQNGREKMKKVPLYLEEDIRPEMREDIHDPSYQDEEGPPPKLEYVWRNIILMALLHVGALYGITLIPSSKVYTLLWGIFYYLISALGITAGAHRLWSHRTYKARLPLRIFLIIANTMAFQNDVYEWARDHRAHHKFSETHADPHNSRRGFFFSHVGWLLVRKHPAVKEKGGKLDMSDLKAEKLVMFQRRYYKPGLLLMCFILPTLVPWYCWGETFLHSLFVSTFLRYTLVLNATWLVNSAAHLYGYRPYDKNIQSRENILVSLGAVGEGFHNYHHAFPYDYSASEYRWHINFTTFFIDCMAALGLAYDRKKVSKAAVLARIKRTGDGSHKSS
In short: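 Microsomal desaturase activity was measured in 100 mM Tris HCl pH 7.3 with 2 mM NADH and [9,10-3H]stearoyl-CoA for 15 min at room temperature. The reaction was stopped on ice with trichloroacetic acid, then passed through activated charcoal, and tritium in the filtrate was counted. Compounds were tested in 2% DMSO final. Percent inhibition = (total−sample)/(total−blank)×100, with the blank set by 10⁻⁴ M of a standard inhibitor.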

[11] = test system: Mus musculus; assay: Toxicity in CD-1 mouse assessed as effect on food consumption up to 300 mg/kg, po; assay type: organism-based; parameters: dose 300 mg/kg, route oral; conditions: in vivo
[12] = test system: Mus musculus; assay: Toxicity in CD-1 mouse assessed as effect on body weight up to 300 mg/kg, po; assay type: organism-based; parameters: dose 300 mg/kg, route oral; conditions: in vivo
[13] = test system: Mus musculus; assay: Toxicity in CD-1 mouse assessed as eyes (corneal degeneration, inflammation) up to 300 mg/kg, po; assay type: organism-based, Cornea; parameters: dose 300 mg/kg, route oral; conditions: in vivo
[14] = AUC (0 to 24 hrs) in CD-1 mouse at 30 mg/kg, po; assay type: ADME, organism-based; parameters: time < 24 hr, dose 30 mg/kg, route oral; conditions: plasma; in short: as §2
[15] = test system: Mus musculus; assay: Toxicity in CD-1 mouse assessed as relative liver weight at 100 mg/kg, po; assay type: organism-based; parameters: dose 100 mg/kg, route oral; conditions: in vivo
[16] = Plasma concentration in AKR/J mouse at 10 mg/kg measured after 4 hrs; assay type: ADME, organism-based; parameters: dose 10 mg/kg; in short: as §3
[17] = test system: Mus musculus; assay: Toxicity in CD-1 mouse assessed as atrophy of the harderian and meibomian glands up to 300 mg/kg, po; assay type: organism-based; parameters: dose 300 mg/kg, route oral; conditions: in vivo
[18] = test system: Mus musculus; assay: Toxicity in CD-1 mouse assessed as inhibition of fatty acid metabolism measured as lesions in eyes and skin at 30 to 300 mg/kg, po for 2 weeks; assay type: organism-based; parameters: dose 30-300 mg/kg, route oral; conditions: in vivo, 336 h
[19] = Plasma concentration in AKR/J mouse at 3 mg/kg measured after 4 hrs; assay type: ADME, organism-based; parameters: dose 3 mg/kg; in short: as §3
[20] = test system: Mus musculus; assay: Toxicity in CD-1 mouse assessed as decrease in relative peri-renal fat weight at 100 to 300 mg/kg, po relative to control; assay type: organism-based; parameters: dose 100-300 mg/kg, route oral; conditions: in vivo
[21] = AUC (0 to 24 hrs) in CD-1 mouse at 300 mg/kg, po; assay type: ADME, organism-based; parameters: time < 24 hr, dose 300 mg/kg, route oral; conditions: plasma; in short: as §2
[22] = Cmax in rat at 10 mg/kg; assay type: ADME, organism-based; parameters: dose 10 mg/kg; conditions: in vivo; in short: as §1
[23] = Plasma concentration in rat at 10 mg/kg measured after 6 hrs; assay type: ADME, organism-based; parameters: dose 10 mg/kg; in short: as §1
[24] = Ratio of drug level in liver to plasma of rat at 10 mg/kg measured after 6 hrs; assay type: ADME, organism-based; parameters: dose 10 mg/kg; in short: as §1
[25] = test system: Mus musculus; assay: Toxicity in CD-1 mouse assessed as relative liver weight at 300 mg/kg, po; assay type: organism-based; parameters: dose 300 mg/kg, route oral; conditions: in vivo
[26] = Plasma concentration in AKR/J mouse at 1 mg/kg measured after 4 hrs; assay type: ADME, organism-based; parameters: dose 1 mg/kg; in short: as §3
[27] = test system: Rattus norvegicus; assay: AUC in rat at 10 mg/kg; assay type: ADME, organism-based, Plasma; parameters: dose 10 mg/kg; conditions: in vivo; in short: as §1
[28] = test system: Mus musculus; assay: Toxicity in CD-1 mouse assessed as skin atrophy of sebaceous gland up to 300 mg/kg, po; assay type: organism-based; parameters: dose 300 mg/kg, route oral; conditions: in vivo
[29] = test system: Mus musculus; assay: Toxicity in CD-1 mouse assessed as minimal Leydig cell hyperplasia of the testes at 300 mg/kg, po; assay type: organism-based, Testis; parameters: dose 300 mg/kg, route oral; conditions: in vivo
[30] = test system: Mus musculus; assay: Toxicity in CD-1 mouse assessed as meibomian gland (atrophy, squamous metaplasia) up to 300 mg/kg, po; assay type: organism-based; parameters: dose 300 mg/kg, route oral; conditions: in vivo
[31] = test system: Mus musculus; assay: Toxicity in CD-1 mouse assessed as absolute liver weight at 300 mg/kg, po; assay type: organism-based; parameters: dose 300 mg/kg, route oral; conditions: in vivo

concentration at 6 h [2]: 19200 ng/g
AUC(0-t) at 24 h [6]: 565 µM·h
concentration at 4 h [9]: 1740 ng/mL
IC50 [10]: 8 nM
AUC(0-t) at 24 h [14]: 114 µM·h
concentration at 4 h [16]: 135 ng/mL
concentration at 4 h [19]: 45 ng/mL
AUC(0-t) at 24 h [21]: 1520 µM·h
Cmax [22]: 495 ng/g
concentration at 6 h [23]: 345 ng/g
Kp at 6 h [24]: 56
concentration at 4 h [26]: 0.64 ng/mL
AUC [27]: 2308 ng·h/g
SMILES: O=C(O)c1cnc(N2CCC3(CC2)CCN(Cc2cccc(C(F)(F)F)c2)c2ccccc2O3)s1
Activity [1]: Toxic
Activity [3]: 19%
Activity [4]: Non-toxic
Activity [5]: Toxic
Activity [7]: Non-toxic
Activity [8]: Toxic
Activity [11]: Non-toxic
Activity [12]: Non-toxic
Activity [13]: Toxic
Activity [15]: 20%
Activity [17]: Toxic
Activity [18]: Toxic
Activity [20]: Toxic
Activity [25]: 33%
Activity [28]: Toxic
Activity [29]: Toxic
Activity [30]: Toxic
Activity [31]: 29%
